# From PubChem
# HGIII-sPLA2 inh = Blocks human group III sPLA2 activity. Q9NZ20. QFRET BODIPY PC-A2 liposome hydrolysis, fluorescence. inhibition, % at 12.2 µM. 370,000 compounds, 0.56% hits;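 active means inhibition above mean plus 3 SD of compounds lying within the high and low control bounds, cut at about 19% in these data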;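 further: 0% = median of test compound wells and 100% = no enzyme DMSO wells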
# MC4R barr agon = activates human MC4R beta-arrestin recruitment; activation, % at 8.9 µM; U2OS MC4R beta-arrestin complementation, luminescence; percent of melanotan II response, DMSO zero; AID 540308; 360,000 compounds, 0.98% hits;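 active means activation above a per-plate cutoff, the mean activation of sample wells on that plate plus 3 SD, cut at about 8% in these data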
# Target sequence (P32245 whole entry, looked up): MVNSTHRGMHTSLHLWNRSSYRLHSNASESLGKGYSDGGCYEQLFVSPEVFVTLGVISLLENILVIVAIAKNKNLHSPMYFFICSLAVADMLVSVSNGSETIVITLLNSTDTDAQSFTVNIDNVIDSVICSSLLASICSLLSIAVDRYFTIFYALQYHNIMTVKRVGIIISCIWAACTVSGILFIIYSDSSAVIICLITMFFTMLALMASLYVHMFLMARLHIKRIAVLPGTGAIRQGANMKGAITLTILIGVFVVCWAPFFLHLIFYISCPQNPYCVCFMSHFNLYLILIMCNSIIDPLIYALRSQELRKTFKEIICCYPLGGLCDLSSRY
# A1 inh = inhibitors of the anti-apoptotic protein A1, read as caspase activation. MEF A1-2A-BIM cells, Caspase-Glo 3/7 luminescence, 3 h; percent of clofoctol response, vehicle zero. caspase activation, % (test concentration not listed). 330,000 compounds, 0.066% hits;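 active means over half of replicate activation scores above 10%, or exactly half above 10 with the replicate mean above 10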
# NTR1 ag = activates human neurotensin receptor 1. P30989. NTR1-U2OS beta-arrestin-GFP spot imaging, agonist mode. activation, % at 20 µM. 330,000 compounds, 0.17% hits. AID 493036;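 active means activation at or above 40% of the spot to cytoplasm intensity ratio, with at least 20 cells analyzed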;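 further: 0% = DMSO without peptide and 100% = 100 nM NTR1 peptide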
# Granule exo inh = blocks lytic granule exocytosis; 360,000 compounds, 0.66% hits; AID 651702; TALL-104 LAMP-1 surface exposure, flow cytometry; cells stimulated with thapsigargin and PMA; inhibition, % at 10 µM;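 active means inhibition above about 55%, limit read from the data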
# MC4R antag cAMP = blocks human MC4R cAMP signaling | inhibition, % at 6.5 µM | MC4R-expressing cells, MTII-stimulated cAMP, LANCE TR-FRET | AID 540295 | 360,000 compounds, 0.48% hits;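 active means inhibition above its plate's cutoff, the mean of tested wells on that plate plus 3 SD, cut at about 29% in these data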;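 further: 0% = Melanotan II alone and 100% = Melanotan II plus saturating MCL0020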
#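 Test system: U2OS cells stably expressing human melanocortin 4 receptor (MC4R); also added: Melanotan II challenge; compound: 6.5 µM single dose; timing: 30-min compound preincubation, 1-h Melanotan II challenge, 1-h detection, room temperature; signal: Eu-cAMP/anti-cAMP TR-FRET, emission 671 nm; repeats: one well per compound, no replicates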
# NTR1 ag conf = confirmation of agonists of human NTR1. AID 504550. shares compounds with NTR1 ag. 480 compounds, 38% hits. NTR1-U2OS beta-arrestin-GFP translocation imaging. activation, % at 20 µM;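 active means mean activation at 20 µM of at least 40%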;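 further: 0% = DMSO without peptide and 100% = 100 nM NTR1 peptide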
# cAMP nonselect = U2OS forskolin cAMP inhibition counter-screen. shares compounds with MC4R antag cAMP. parental U2OS, LANCE TR-FRET. inhibition, % at 6.5 µM. 1,600 compounds, 26% hits;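 active means mean inhibition over triplicates above the low-control well mean plus 3 SD, set per campaign, cut at about 13% in these data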;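 further: signal is single emission at 671 nm which falls as cellular cAMP rises; 0% = forskolin-stimulated wells and 100% = buffer without forskolin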
# MC4R antag conf = human MC4R cAMP antagonism confirmation | shares compounds with MC4R antag cAMP | MC4R-expressing cells, MTII-stimulated cAMP, TR-FRET | inhibition, % at 6.5 µM | 1,600 compounds, 27% hits; in the data active means inhibition above about 29%;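 further: 0% = agonist stimulated wells alone and 100% = agonist stimulated wells plus saturating reference antagonist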
# MC4R barr conf = human MC4R beta-arrestin agonism confirmation | AID 602192 | U2OS MC4R beta-arrestin recruitment, luminescence; scaled DMSO 0%, Melanotan II 100% | activation, % at 8.9 µM | 2,400 compounds, 31% hits | shares compounds with MC4R barr agon;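 active means mean activation across replicates above the hit cutoff set in the earlier primary screen, cut at about 8% in these data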
# MOR DOR agonist = counter-screen for MC4R agonists: agonists of mu-delta opioid heterodimer | activation, % at 9.2 µM | shares compounds with MC4R barr agon | U2OS PathHunter beta-arrestin, beta-gal luminescence; percent of deltorphin B response, DMSO zero | 2,400 compounds, 5.8% hits;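 active means mean activation across replicates exceeds the hit threshold derived in the earlier primary screen, cut at about 18% in these data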;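 further: 100% = deltorphin B at 0.9 µM final and 0% = DMSO alone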
# The depositor's hits bear a star; . = no result given. A selection: hits, their analogues and other compounds. The true share with any hit is near 2.5%.
SMILES,HGIII-sPLA2 inh,MC4R barr agon,A1 inh,NTR1 ag,Granule exo inh,MC4R antag cAMP,NTR1 ag conf,others
Cc1cc(C)c(C(=O)N2CCCC(CNC(=O)C3(c4ccc(Cl)cc4)CC3)C2)c(=O)[nH]1 (stereo not given),0,-3,0,1,-2,6,.,
O=C1c2ccccc2C(=O)N1CCSc1ncn[nH]1,-1,-3,0,-1,0,-4,.,
Cc1ccc(NC(=O)CSc2nnc(-c3cccnc3)n2Cc2ccco2)c(C)c1,-1,.,.,.,.,.,.,
Cn1c(N)c(C(=O)COC(=O)CC(NC(N)=O)c2ccc(Cl)cc2)c(=O)n(C)c1=O (stereo not given),9,0,.,0,7,5,.,
Clc1cccc(CON/C=N/c2ncnc3sccc23)c1,2,-1,1,0,-1,6,.,
O=C(NCCc1ccccc1)C(c1cccs1)N(C(=O)CCl)c1ccc(Cl)cc1 (stereo not given),-4,34*,3,70*,-20,30*,61*,cAMP nonselect=-34;MC4R antag conf=31*
Cn1nc(C(=O)OCC(=O)Nc2ccccc2OC(F)F)c2ccccc2c1=O,2,0,1,2,3,2,.,
COc1ccc(-c2noc(-c3ccc(Br)o3)n2)cc1,4,4,-2,-1,2,5,.,
Nc1c(C(=O)Nc2ccc(S(=O)(=O)N3CCCC3)cc2)sc2nc3ccc(OC(F)(F)F)cc3cc12,.,14*,15*,87*,-10,16,22,MC4R barr conf=12*;MOR DOR agonist=14
Cc1ccccc1NCC(=O)N/N=C/c1ccc[nH]1,7,.,.,.,.,.,.,
COc1cc(O)c(CC=C(C)C)c(O)c1C(=O)CCc1ccc(O)cc1,-29,36*,-1,55*,13,-4,28,MC4R barr conf=32*;MOR DOR agonist=6
CCCCNc1c(-c2ccc(OC)c(Sc3ccc(OC)cc3)c2)nc2ccccn12,.,5,-1,56*,4,46*,71*,cAMP nonselect=7;MC4R antag conf=28
C=CCN1C(=O)[C@@H](CC(=O)N2CCC(c3ccccc3)CC2)[C@]2(C(=O)OCC)CCCCC/C=C/12,-1,.,.,.,.,.,.,
Cc1ccnc(Nc2nc(-c3ccc(F)cc3)cs2)c1,-4,1,-2,49*,-3,-3,3,
O=c1c2ccccc2c(C=Nc2ccc(O)cc2)c(O)n1Cc1ccccc1,-5,0,-1,40,4,-3,5,
O=C(N/N=C/c1c[nH]c2ccccc12)C1CC1(c1ccccc1)c1ccccc1 (stereo not given),-4,19*,0,54*,8,13,41*,MC4R barr conf=16*;MOR DOR agonist=8
CCC[C@H]1[C@@H](NCc2ccccc2)CC[C@@]23CCCN2C(=O)CCC[C@@H]13,1,.,.,.,.,.,.,
CN1CCN(C(=O)C2=C[C@H](c3coc4ccccc4c3=O)C[C@H](OCCCCO)O2)CC1,4,-1,0,-3,-1,4,.,
Cc1ccc2nc(-c3ccc(NC(=O)C(C)Sc4nncs4)cc3)sc2c1 (stereo not given),-24,3,-1,49*,42,43*,32,cAMP nonselect=2;MC4R antag conf=18
O=C(Nc1ccc(-c2noc(-c3cccs3)n2)cc1)c1cccnc1,-19,5,-2,47*,19,9,9,
CCCOc1ccc(C(=O)c2ccccc2C(=O)OC2CCOC2=O)cc1OCCC (stereo not given),5,-1,0,44*,-2,30*,46*,cAMP nonselect=12;MC4R antag conf=25
CN1CCC(Oc2ccc(Sc3ccccc3)cc2)CC1,-28,0,1,1,-3,-1,.,
NC(=S)N/N=C/c1ccccc1OCCSc1ccc(Cl)cc1,3,11*,0,43*,0,-13,27,MC4R barr conf=1;MOR DOR agonist=6
CCCCOCC1CN(CCCC)S(=O)(=O)c2c(cccc2Sc2ccc(SC)cc2)O1 (stereo not given),-4,.,.,.,.,.,.,
CCCCCCCCCn1c2c(c(=N)c3c1CCC3)CCCC2,.,13*,.,72*,47,-1,79*,MC4R barr conf=6;MOR DOR agonist=7
SMILES,HGIII-sPLA2 inh,MC4R barr agon,A1 inh,NTR1 ag,Granule exo inh,MC4R antag cAMP,NTR1 ag conf,others
CCOC(=O)[C@@]12CN(C(=O)OC(C)(C)C)CC=C1N(Cc1ccc(OC)cc1)C(=O)[C@H]2CC(=O)N1CCC(c2ccccc2)CC1,-7,.,.,.,.,.,.,
CCOc1ccc(NC(=O)NC23CC4CC(CC(C4)C2)C3)cc1,-5,1,1,2,7,5,.,
CC1=NNC(=O)/C1=C\c1cn(-c2ccccc2)nc1-c1ccc(Cl)cc1,-3,17*,41*,101*,24,31*,78*,cAMP nonselect=2;MC4R antag conf=14;MC4R barr conf=33*;MOR DOR agonist=6
C=CCN1[C@H](CO)[C@H](c2ccc(C#CC3(O)CCCC3)cc2)[C@@H]1C#N,-4,.,.,.,.,.,.,
COc1cc2c(cc1Cl)C(=O)C(F)(c1ccccc1)C(=O)N2 (stereo not given),-16,-2,1,-1,-15,5,.,
O=C(CSc1nnc(-c2cccnc2)n1-c1ccc(Cl)cc1)Nc1ccc(S(=O)(=O)Nc2nccs2)cc1,-46,.,.,.,.,.,.,
Oc1ccc(C[C@@H]2CNC(=S)N2CCCCC2CCCCC2)cc1,-48,14*,1,44*,0,1,32,MC4R barr conf=11*;MOR DOR agonist=3
CSCc1ccc(C(=O)Nc2cccc(C)c2C)cc1,0,-1,-1,0,8,11,.,
CCCc1c(C(=O)NNc2ccc(C)cc2)cnn1-c1ccccc1,7,-2,0,1,-2,-1,.,
CC(C)(C)OC(=O)[C@H](Cc1ccccc1)NC(=O)c1nc[nH]c1C(=O)NC1CCN(C(=O)OC(C)(C)C)CC1,-8,5,0,45*,8,37*,28,cAMP nonselect=7;MC4R antag conf=5
Cc1ccc(CN2CCC(c3cc(-c4ccc(Cl)cc4)n[nH]3)CC2)cc1,-13,10*,-1,61*,51,2,6,MC4R barr conf=19*;MOR DOR agonist=10
